This note sets out measurements from ChEMBL document CHEMBL2202977, “Optimization and structure-activity relationships of a series of potent inhibitors of methicillin-resistant Staphylococcus aureus (MRSA) pyruvate kinase as novel antimicrobial agents” (Bioorg Med Chem, 2012).

The term inhibition denotes the relative decrease from the control value, in per cent. Broadly, the IC50 is the concentration needed to halve the response being measured. Read a high IC50 as a need for much substance.

≈ marks a conversion by molar mass, not a printed value. Where only a bound is given, the exact number is not on record here.

Experiment [1] has as its system Staphylococcus aureus. Description: Antimicrobial activity against Staphylococcus aureus RN4220 after 24 hrs broth microdilution method. Format: functional. The gist of the method: (§1)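 MIC taken as the minimum concentration giving >98% growth inhibition of the named S. aureus strain (RN4220, ATCC 25923 or ATCC 29213). Values are single determinations or averages of n determinations. Vancomycin was run as control.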
(Dilution methods test growth across graded concentrations, often in twofold steps.)

Experiment [2] concerns the target Pyruvate kinase PKLR (Homo sapiens) (UniProt P30613). As to the kind of experiment: Inhibition of human pyruvate kinase L at 10 uM by LDH assay. The gist of the method:
(§2)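 Selected compounds were tested against mammalian PK isoforms M1, M2, R and L at the highest concentration, 10 µM. Results are given as percent inhibition.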

The target in experiment [3] is Pyruvate kinase PKM (Homo sapiens) (UniProt P14618). As to the kind of experiment: Inhibition of human pyruvate kinase M1 at 10 uM by LDH assay. The gist of the method:
as §2

A further experiment concerns the target T1, Pyruvate kinase (Staphylococcus aureus (strain MRSA252), UniProt Q6GG09).
T1 sequence (Q6GG09 whole entry): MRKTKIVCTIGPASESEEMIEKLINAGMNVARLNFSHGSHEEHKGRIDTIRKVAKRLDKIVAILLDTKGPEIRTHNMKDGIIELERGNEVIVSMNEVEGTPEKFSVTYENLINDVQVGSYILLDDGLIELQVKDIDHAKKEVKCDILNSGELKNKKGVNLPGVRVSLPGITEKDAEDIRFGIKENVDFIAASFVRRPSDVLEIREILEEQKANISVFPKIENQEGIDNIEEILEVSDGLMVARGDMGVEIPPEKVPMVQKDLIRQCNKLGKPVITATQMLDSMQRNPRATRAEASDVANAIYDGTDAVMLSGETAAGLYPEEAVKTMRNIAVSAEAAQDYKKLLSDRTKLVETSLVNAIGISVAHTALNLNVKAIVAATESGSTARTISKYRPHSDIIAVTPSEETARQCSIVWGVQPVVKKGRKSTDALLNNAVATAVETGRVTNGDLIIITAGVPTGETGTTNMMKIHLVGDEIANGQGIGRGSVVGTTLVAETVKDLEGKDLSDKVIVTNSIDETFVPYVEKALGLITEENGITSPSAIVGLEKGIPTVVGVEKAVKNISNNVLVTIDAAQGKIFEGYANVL
Description: Inhibition of methicillin-resistant Staphylococcus aureus 252 pyruvate kinase by LDH assay. Set-up: species or system Staphylococcus aureus subsp. aureus MRSA252. The gist of the method: (§3)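 MRSA pyruvate kinase activity was measured by a previously described procedure. IC50 was calculated from triplicate 15-point titrations, or averaged over n such determinations. Where no IC50 was obtained, the value is % inhibition at the highest concentration tested.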

Experiment [4] deals with Pyruvate kinase PKLR (Homo sapiens) (UniProt P30613). Description: Inhibition of human pyruvate kinase R at 10 uM by LDH assay. An outline of the steps:
as §2

Experiment [5] deals with Pyruvate kinase PKM (Homo sapiens) (UniProt P14618). As to the kind of experiment: Inhibition of human pyruvate kinase M2 at 10 uM by LDH assay. The gist of the method: as §2
Sequence of Pyruvate kinase PKM (Homo sapiens) (P14618 2-531 limits assumed): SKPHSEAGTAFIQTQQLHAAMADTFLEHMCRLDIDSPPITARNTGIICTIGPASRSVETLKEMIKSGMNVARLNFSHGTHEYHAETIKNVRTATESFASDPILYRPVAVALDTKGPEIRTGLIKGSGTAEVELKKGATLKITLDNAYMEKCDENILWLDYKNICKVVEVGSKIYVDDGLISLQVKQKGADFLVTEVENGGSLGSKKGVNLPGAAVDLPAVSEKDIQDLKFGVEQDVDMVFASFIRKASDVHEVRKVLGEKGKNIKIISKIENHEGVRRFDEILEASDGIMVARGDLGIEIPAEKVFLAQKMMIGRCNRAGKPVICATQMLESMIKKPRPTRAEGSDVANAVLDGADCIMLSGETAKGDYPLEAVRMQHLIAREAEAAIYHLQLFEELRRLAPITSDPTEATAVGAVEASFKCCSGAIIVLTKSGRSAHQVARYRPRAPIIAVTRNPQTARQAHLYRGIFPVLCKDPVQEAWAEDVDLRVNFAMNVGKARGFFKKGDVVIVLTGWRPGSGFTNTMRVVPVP
For experiment [6], the target named is T2, Pyruvate kinase (Staphylococcus aureus (strain MRSA252)) (UniProt Q6GG09).
T2 sequence (whole entry): T1 sequence (Q6GG09 whole entry)
Description: Inhibition of methicillin-resistant Staphylococcus aureus 252 pyruvate kinase at 10 uM by LDH assay. Conditions: Staphylococcus aureus subsp. aureus MRSA252. The gist of the method:
as §3

Experiment [7] concerns Staphylococcus aureus. Description: Antimicrobial activity against Staphylococcus aureus ATCC 29213 after 24 hrs broth microdilution method. Format: functional. The gist of the method:
as §1

Sequence of Pyruvate kinase PKLR (Homo sapiens) (P30613 whole entry, looked up, canonical isoform): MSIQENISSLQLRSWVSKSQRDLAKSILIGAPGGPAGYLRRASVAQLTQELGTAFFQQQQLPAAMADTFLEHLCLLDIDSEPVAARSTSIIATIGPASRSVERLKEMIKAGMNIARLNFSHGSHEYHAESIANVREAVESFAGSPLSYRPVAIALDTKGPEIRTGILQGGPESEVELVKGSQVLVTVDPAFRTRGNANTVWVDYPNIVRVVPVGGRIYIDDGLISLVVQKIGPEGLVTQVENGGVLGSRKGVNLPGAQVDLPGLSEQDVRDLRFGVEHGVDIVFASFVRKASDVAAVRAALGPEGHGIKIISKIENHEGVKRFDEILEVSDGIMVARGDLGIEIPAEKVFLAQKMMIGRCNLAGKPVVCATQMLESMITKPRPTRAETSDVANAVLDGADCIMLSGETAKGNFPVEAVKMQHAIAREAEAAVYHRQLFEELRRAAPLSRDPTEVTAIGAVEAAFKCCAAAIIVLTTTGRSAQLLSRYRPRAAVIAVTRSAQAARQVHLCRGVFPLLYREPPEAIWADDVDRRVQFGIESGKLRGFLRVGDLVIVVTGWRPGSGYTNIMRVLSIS

Take `C/C(=N\NC(=O)c1cc(Br)ccc1O)c1cc2cc(Br)ccc2[nH]1`: in the experiment on Staphylococcus aureus [1], the “MIC>98” value is over 226 µg/mL. The inhibition in experiment [2] amounted to 6.8%; in experiment [3], 21.6%; in experiment [4], 10.7%; in experiment [5], 8.3%; in experiment [6] it was 72.2%. This compound gave an IC50 at Pyruvate kinase of 49 nM.

`COc1ccc(Br)cc1C(=O)N/N=C/c1cc2ccccc2[nH]1`: the IC50 at Pyruvate kinase was determined as 451 nM. Besides, the “MIC>98” value against Staphylococcus aureus [7] was over 64 µg/mL.

In the case of `C#CCOc1ccccc1C(=O)N/N=C(\C)c1cc2cc(Br)ccc2[nH]1`, the “MIC>98” value in the experiment with Staphylococcus aureus [1] is over 205 µg/mL. Also, the inhibition turned out to be 23.1% in experiment [2]; 20.2% in experiment [3]; 24% in experiment [4]; 2.5% in experiment [5]; 93.2% in experiment [6]. Also, the IC50 against Pyruvate kinase came out at 64 nM.

At Pyruvate kinase, `C/C(=N\NC(=O)c1cc2ccccc2cc1O)c1cc2c(F)c(F)c(F)cc2n1C` gave an IC50 of 59 nM. Also, the “MIC>98” value in the experiment on Staphylococcus aureus [7] is over 64 µg/mL.

As to `C/C(=N\NC(=O)c1cc(I)ccc1O)c1cc2ccccc2[nH]1`, the “MIC>98” value against Staphylococcus aureus [1] is over 84 µg/mL. Besides, the inhibition in experiment [2] is -1.6%; in experiment [3] it was 0%; in experiment [4], 0.9%; in experiment [5] it was -1.3%; in experiment [6] it was 97%. In addition, the IC50 at Pyruvate kinase was found to be 151 nM.

The compound `CC(=NNC(=O)c1cc2ccccc2cc1O)c1cc2cc(Br)ccc2n1C` (mixture of isomers) gave an IC50 against Pyruvate kinase of 115 nM. Besides, the “MIC>98” value in the experiment on Staphylococcus aureus [7] was over 64 µg/mL.

For the compound `CC(=NNC(=O)c1cc(Br)ccc1O)c1cc2cc(Br)ccc2n1C` (mixture of isomers), the “MIC>98” value in the experiment on Staphylococcus aureus [1] was found to be 1.4 µg/mL. For the same compound, the inhibition in experiment [2] is 9.2%; in experiment [3], 19.5%; in experiment [4] it was 14.2%; in experiment [5] it was 11.9%. This compound returned an IC50 on Pyruvate kinase of 146 nM.

As to `CC(=NNC(=O)c1cc(Br)ccc1O)c1nc2ccccc2n1C` (mixture of isomers), the “MIC>98” value in the experiment on Staphylococcus aureus [1] was over 194 µg/mL. Moreover, the inhibition in experiment [2] is -1.3%; in experiment [3], -3%; in experiment [4], 7.1%; in experiment [5] it was 0.5%. The compound further had an IC50 on Pyruvate kinase of 227 nM.

As to `CC/C(=N\NC(=O)c1cc(Br)ccc1O)c1cc2cc(Br)ccc2[nH]1`, 49 nM corresponded to half-maximal inhibition at Pyruvate kinase (IC50). In addition, in the experiment with Staphylococcus aureus [7], the “MIC>98” value turned out to be 4 µg/mL (≈ 8.6 µM).

`C/C(=N\NC(=O)c1cc(Br)ccc1O)c1cc2c(F)c(F)c(F)cc2[nH]1` came in with an IC50 against Pyruvate kinase of 15 nM. Besides, the “MIC>98” value with Staphylococcus aureus [7] was over 85 µg/mL.

Regarding `C/C(=N\NC(=O)c1cc(Br)ccc1O)c1cc2ccccc2s1`, the “MIC>98” value against Staphylococcus aureus [1] is over 195 µg/mL. Besides, the inhibition in experiment [2] is 7.3%; in experiment [3], 10.2%; in experiment [4] it was 12.5%; in experiment [5], -1.1%; in experiment [6] it was 96.4%. For the same compound, the IC50 on Pyruvate kinase was 286 nM.

For the compound `C/C(=N\NC(=O)c1cc(Br)ccc1O)c1cc2cc(Cl)ccc2[nH]1`, the “MIC>98” value against Staphylococcus aureus [1] was over 81 µg/mL. Besides, the inhibition in experiment [2] was 0.1%; in experiment [3], 4.4%; in experiment [4] it was 2.4%; in experiment [5], 4.6%; in experiment [6], 80.1%. Besides, the IC50 against Pyruvate kinase was found to be 52 nM.

For `CCC(=NNC(=O)c1cc(Br)ccc1O)c1cc2ccccc2n1C` (mixture of isomers), in the experiment with Staphylococcus aureus [1], the MIC>98 came to 5 µg/mL. The inhibition was 2.7% in experiment [2]; -4.3% in experiment [3]; -1.9% in experiment [4]; -1.5% in experiment [5]; 99.1% in experiment [6]. At Pyruvate kinase, this compound showed an IC50 of 461 nM.

As to `CC/C(=N\NC(=O)c1cc2ccccc2cc1O)c1cc2c(F)c(F)c(F)cc2n1C`, the IC50 against Pyruvate kinase came to 52 nM. The “MIC>98” value with Staphylococcus aureus [7] is 32 µg/mL (≈ 75.2 µM).

On to `C/C(=N\NC(=O)c1cc(Br)ccc1O)c1cc2cc(F)ccc2[nH]1`, for which the “MIC>98” value against Staphylococcus aureus [1] is over 195 µg/mL. Also, the inhibition in experiment [2] is -0.5%; in experiment [3] it was -4.6%; in experiment [4] it was -1.6%; in experiment [5], 0.4%; in experiment [6], 97%. The compound further had an IC50 against Pyruvate kinase of 49 nM.

Consider `CC(=NNC(=O)c1cc(Br)ccc1O)c1cc2cc(Cl)ccc2n1C` (mixture of isomers), for which the “MIC>98” value in the experiment with Staphylococcus aureus [1] was determined as 1.3 µg/mL. Besides, the inhibition is 5.7% in experiment [2]; 14.8% in experiment [3]; 6.9% in experiment [4]; 3.7% in experiment [5]; 92.3% in experiment [6]. At Pyruvate kinase, this compound yielded an IC50 of 228 nM.

With `COc1ccc(Br)cc1C(=O)N/N=C(\C)c1cc2ccccc2[nH]1`, in the experiment with Staphylococcus aureus [1], the “MIC>98” value is over 193 µg/mL. Moreover, the inhibition was found to be 27.2% in experiment [2]; 29% in experiment [3]; 31.9% in experiment [4]; 16.1% in experiment [5]; 83.4% in experiment [6]. This compound displayed a concentration for half-maximal inhibition (IC50) against Pyruvate kinase of 182 nM.

Regarding `C/C(=N\NC(=O)c1cc(Br)ccc1O)c1nc2ccccc2[nH]1`, the “MIC>98” value against Staphylococcus aureus [1] was over 187 µg/mL. For the same compound, the inhibition was 2.1% in experiment [2]; 7.6% in experiment [3]; -1.4% in experiment [4]; 6.7% in experiment [5]; 96.4% in experiment [6]. For the same compound, on Pyruvate kinase, the IC50 came to 91 nM.

For `O=C(N/N=C/c1cc2ccccc2[nH]1)c1cc(Br)ccc1O`, the “MIC>98” value with Staphylococcus aureus [1] is over 179 µg/mL. Further, the inhibition was 0.2% in experiment [2]; -7.2% in experiment [3]; -0.5% in experiment [4]; -1.4% in experiment [5]; 89.9% in experiment [6]. Besides, the IC50 at Pyruvate kinase is 863 nM.

Turning to `COc1ccc2[nH]c(/C(C)=N/NC(=O)c3cc(Br)ccc3O)cc2c1`, the “MIC>98” value in the experiment with Staphylococcus aureus [1] was over 80 µg/mL. Moreover, the inhibition came to 3.9% in experiment [2]; 7.2% in experiment [3]; 5.2% in experiment [4]; 2.2% in experiment [5]; 89.3% in experiment [6]. The same compound came in with an IC50 at Pyruvate kinase of 178 nM.

As to `CC(=NNC(=O)c1cc(I)ccc1O)c1cc2ccccc2n1C` (mixture of isomers), the “MIC>98” value with Staphylococcus aureus [1] stood at 5.4 µg/mL. Moreover, the inhibition was 4.4% in experiment [2]; -5.3% in experiment [3]; 4.7% in experiment [4]; -2% in experiment [5]; 94.2% in experiment [6]. In addition, the midpoint of inhibition against Pyruvate kinase, the IC50, lay at 483 nM.

Take `CC/C(=N\NC(=O)c1cc(Br)ccc1O)c1cc2ccccc2[nH]1`: in the experiment on Staphylococcus aureus [1], the “MIC>98” value is 9.7 µg/mL (≈ 25.1 µM). Moreover, the inhibition was 3.6% in experiment [2]; 6.6% in experiment [3]; 4.8% in experiment [4]; -2.4% in experiment [5]; 99.2% in experiment [6]. The IC50 at Pyruvate kinase was found to be 126 nM.

Take `CC(=NNC(=O)c1cc(Br)ccc1O)c1cc2cc(F)c(F)cc2n1C` (mixture of isomers): the “MIC>98” value against Staphylococcus aureus [1] was determined as 1.6 µg/mL. Also, the inhibition in experiment [2] is -2.4%; in experiment [4], 9%; in experiment [5], -8.1%; in experiment [6], 95.4%. This compound yielded an IC50 at Pyruvate kinase of 61 nM.

Take `C/C(=N\NC(=O)c1cc(Br)ccc1O)c1cc2ccccc2[nH]1`: the “MIC>98” value in the experiment with Staphylococcus aureus [1] was over 186 µg/mL. Also, the inhibition is -6.9% in experiment [2]; 4.6% in experiment [3]; -8.7% in experiment [4]; 4.3% in experiment [5]; 98.1% in experiment [6]. Besides, on Pyruvate kinase, 85 nM corresponded to half-maximal inhibition (IC50).
